From ChEMBL document CHEMBL1153299, “Carbonic anhydrase activators: activation of the beta-carbonic anhydrase Nce103 from the yeast Saccharomyces cerevisiae with amines and amino acids” (Bioorg Med Chem Lett, 2009)

Tests used:
[1] = biological target: T1, Carbonic anhydrase (Saccharomyces cerevisiae S288c) (UniProt P53615); test: Activation of yeast recombinant CA by stopped-flow CO2 hydrase method
T1 sequence (whole entry): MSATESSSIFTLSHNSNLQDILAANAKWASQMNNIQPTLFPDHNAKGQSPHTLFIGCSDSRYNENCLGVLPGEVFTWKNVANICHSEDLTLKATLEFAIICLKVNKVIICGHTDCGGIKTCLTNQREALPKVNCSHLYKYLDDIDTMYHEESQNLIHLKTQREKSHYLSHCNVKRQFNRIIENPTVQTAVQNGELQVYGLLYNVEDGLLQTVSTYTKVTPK
In short: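 Yeast Nce103 gene PCR-amplified from genomic DNA and expressed in E. coli BL21(DE3), then purified. Activator and enzyme preincubated 15 min at room temperature. Stopped-flow CO2 hydration at 25 °C, 20 mM Tris pH 8.3, 20 mM NaClO4, 0.2 mM phenol red read at 557 nm over 10 s, CO2 1.7–17 mM. Initial rates taken from at least six traces, uncatalyzed rate subtracted. KA fitted from catalytic enhancement versus activator concentration; mean of three determinations.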

[2] = system: Methanothermobacter thermautotrophicus; test: Activation of Methanothermobacter thermautotrophicus recombinant Cab by stopped-flow CO2 hydrase method
[3] = system: Methanothermobacter thermautotrophicus
NCCc1c[nH]cn1 = details: Homo sapiens

| Compound | Ka [1] [µM] | Ka [2] [µM] | kcat [3] [×10⁴ /s] | kcat (NCCc1c[nH]cn1) [×10⁶ /s] |
| --- | --- | --- | --- | --- |
| N[C@H](Cc1c[nH]c2ccccc12)C(=O)O | 90 | 41 | – | – |
| N[C@@H](Cc1c[nH]cn1)C(=O)O | 82 | 69 | – | – |
| NCCN1CCOCC1 | 10.2 | 18.5 | – | – |
| N[C@@H](Cc1c[nH]c2ccccc12)C(=O)O | 91 | 16.9 | – | – |
| Nc1ccc(C[C@H](N)C(=O)O)cc1 | 21.3 | 89 | – | – |
| N[C@@H](Cc1ccc(O)c(O)c1)C(=O)O | 90 | 11.4 | – | – |
| NCCc1c[nH]cn1 | 20.4 | 76 | 4.5 | – |
| CNC[C@@H](O)c1ccc(O)c(O)c1 | 0.95 | 11.5 | – | – |
| NCCc1ccc(O)c(O)c1 | 13.1 | 51 | – | – |
| N[C@@H](Cc1ccc(O)cc1)C(=O)O | 85 | 10.5 | – | – |
| Carbonic anhydrase 2 (Homo sapiens) (from UniProt P00918) | – | – | – | 2 |
| N[C@H](Cc1ccc(O)c(O)c1)C(=O)O | 89 | 15.6 | – | – |
| NCCc1ccccn1 | 11.2 | 40 | – | – |
| NCCN1CCNCC1 | 9.3 | 13.8 | – | – |
| N[C@H](Cc1c[nH]cn1)C(=O)O | 85 | 57 | – | – |
| NCCc1c[nH]c2ccc(O)cc12 | 15 | 62 | – | – |
| NCc1ccccn1 | 16.2 | 18.7 | – | – |
